In brackets after ≈: the same amount, converted by molar mass.
Experiments:
[1] = biological target: DPP8/9 (Homo sapiens, UniProt Q6V1X1+Q86TI2); test: Inhibition of recombinant human DPP8/9 expressed in Rosetta cells at 10 uM using Gly-Pro-p-nitroanilide as substrate incubated for 1 hr relative to control; settings: probe Gly-Pro-p-nitroanilide
[2] = biological target: T1, Glucose-dependent insulinotropic receptor (Homo sapiens) (UniProt Q8TDV5); test: Agonist activity at CREB-LBD and Gal4-DBD fused recombinant human GPR119 expressed in HEK293 cells at 1 uM by firefly luciferase assay relative to AR231453; format: functional, cell-based
T1 sequence (whole entry): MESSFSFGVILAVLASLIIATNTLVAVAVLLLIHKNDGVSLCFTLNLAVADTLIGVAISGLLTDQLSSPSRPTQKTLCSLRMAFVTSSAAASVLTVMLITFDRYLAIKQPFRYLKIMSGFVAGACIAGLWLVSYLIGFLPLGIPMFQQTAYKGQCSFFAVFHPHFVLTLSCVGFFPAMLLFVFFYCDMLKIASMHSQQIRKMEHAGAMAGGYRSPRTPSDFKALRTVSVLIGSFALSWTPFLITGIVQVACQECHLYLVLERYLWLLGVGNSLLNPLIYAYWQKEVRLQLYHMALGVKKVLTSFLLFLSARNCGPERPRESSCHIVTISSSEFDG
Outline: (§1)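 HEK293 cells transiently transfected with human GPR119, a Gal4-DBD/CREB-LBD fusion and a Gal4 UAS-driven luciferase reporter, then treated with compound (DMSO vehicle). Firefly luciferase luminescence read. Activation fold = compound/vehicle, expressed as percent of the AR231453 activation fold. EC50 obtained by curve fitting.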

[3] = biological target: T2, Glucose-dependent insulinotropic receptor (Homo sapiens, UniProt Q8TDV5); test: Agonist activity at CREB-LBD and Gal4-DBD fused recombinant human GPR119 expressed in HEK293 cells by firefly luciferase assay; format: functional, cell-based; outline: as §1
T2 sequence (Q8TDV5 whole entry): T1 sequence (whole entry)

[4] = Metabolic stability in ICR/CD-1 mouse hepatocytes assessed as parent compound remaining incubated for 30 mins by LC-MS/MS analysis; format: ADME, cell-based, Hepatocyte; settings: read-out: Stabilty
Outline: (§2)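 Hepatocytes from male ICR/CD-1 mice, male Sprague-Dawley rats, or mixed human donors. Parent compound measured after 30 min incubation and normalised to the time-zero concentration.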

[5] = Metabolic stability in Sprague-Dawley rat hepatocytes assessed as parent compound remaining incubated for 30 mins by LC-MS/MS analysis; format: ADME, cell-based, Hepatocyte; settings: read-out: Stabilty; outline: as §2
[6] = Metabolic stability in human hepatocytes assessed as parent compound remaining incubated for 30 mins by LC-MS/MS analysis; format: ADME, cell-based, Hepatocyte; settings: read-out: Stabilty; outline: as §2
[7] = test system: Vero; test: Cytotoxicity against African green monkey Vero cells incubated for 48 hrs by MTT assay; settings: Chlorocebus sabaeus

Row | SMILES | inhibition at 1 h, 10 µM [1] | Activity ([2]; filed as agonist) | EC50 [3] | Activity [2] | remaining at 0.5 h [4] | remaining at 0.5 h [5] | remaining at 0.5 h [6] | IC50 [7]
1 | CC#CCn1c(N2CCC[C@@H](N)C2)nc2c1c(=O)n(CCCN1CCC(c3cc(-c4ccccc4)on3)CC1)c(=O)n2C | 3.3% | 49% |  |  |  |  |  | 
2 | CC#CCn1c(N2CCC[C@@H](N)C2)nc2c1c(=O)n(CCCN1CCN(c3nc(-c4ccccc4)cs3)CC1)c(=O)n2C | 0% | 56% | 650 nM |  | 68.3% | 39.6% | 91.5% | 4.3 µg/mL (≈ 7.15 µM)
3 | CC#CCn1c(N2CCC[C@@H](N)C2)nc2c1c(=O)n(CCCN1CCN(c3ncc(F)cn3)CC1)c(=O)n2C |  | 78% | 1410 nM |  |  |  |  | 
4 | CC#CCn1c(N2CCC[C@@H](N)C2)nc2c1c(=O)n(CCCN1CCN(c3ncc(C(F)(F)F)cn3)CC1)c(=O)n2C |  | 90% | 4020 nM |  |  |  |  | 
5 | CC#CCn1c(N2CCC[C@@H](N)C2)nc2c1c(=O)n(CCCN1CCC(n3cc(-c4ccccc4)nn3)CC1)c(=O)n2C | 0% | 47% |  |  | 21% | 19.7% | 68.1% | 25.9 µg/mL (≈ 44.3 µM)
6 | CC#CCn1c(N2CCC[C@@H](N)C2)nc2c1c(=O)n(CCCN1CCN(c3ncc(CCC)cn3)CC1)c(=O)n2C |  | 84% | 1850 nM |  |  |  |  | 
7 | CC#CCn1c(N2CCC[C@@H](N)C2)nc2c1c(=O)n(CCCN1CCC(c3nc(-c4ccccc4)c[nH]3)CC1)c(=O)n2C | 5.1% | 65% | 600 nM |  | 69.4% | 21.7% | 84% | 35.2 µg/mL (≈ 60.3 µM)
8 | CC#CCn1c(N2CCC[C@@H](N)C2)nc2c1c(=O)n(CCCN1CCN(c3ncc(C)cn3)CC1)c(=O)n2C |  | 60% | 2560 nM |  |  |  |  | 
9 | CC#CCn1c(N2CCC[C@@H](N)C2)nc2c1c(=O)n(CCCN1CCN(c3noc(-c4ccccc4)n3)CC1)c(=O)n2C |  | 89% | 1450 nM |  | 24.2% | 25% | 82% | 8.7 µg/mL (≈ 14.8 µM)

Further lines, with some results ahead:

Row | inhibition at 1 h, 10 µM [1] | Activity ([2]; filed as agonist) | EC50 [3] | Activity [2] | SMILES | remaining at 0.5 h [4] | remaining at 0.5 h [5] | remaining at 0.5 h [6] | IC50 [7]
10 | 2.2% | 83% | 3130 nM |  | CC#CCn1c(N2CCC[C@@H](N)C2)nc2c1c(=O)n(CCCN1CCC(c3nc(-c4ccccc4)cs3)CC1)c(=O)n2C |  |  |  | 
11 |  | 85% | 3990 nM |  | CC#CCn1c(N2CCC[C@@H](N)C2)nc2c1c(=O)n(CCCN1CCN(c3ncc(CC)cn3)CC1)c(=O)n2C |  |  |  | 
12 | 4.6% | 53% |  |  | CC#CCn1c(N2CCC[C@@H](N)C2)nc2c1c(=O)n(CCCN1CCC(c3nnnn3-c3ccccc3)CC1)c(=O)n2C |  |  |  | 
13 |  | 100% | 640 nM |  | CC(C)c1noc(C2CCN(c3ncnc(Nc4ccc(S(C)(=O)=O)cc4F)c3[N+](=O)[O-])CC2)n1 |  |  |  | 
14 |  | 55% |  |  | CC#CCn1c(N2CCC[C@@H](N)C2)nc2c1c(=O)n(CCCN1CCC(c3nc(-c4ccccc4)no3)CC1)c(=O)n2C |  |  |  | 
15 | 1.6% | 81% | 1930 nM |  | CC#CCn1c(N2CCC[C@@H](N)C2)nc2c1c(=O)n(CCCN1CCN(c3nc(-c4ccccc4)ns3)CC1)c(=O)n2C |  |  |  | 
16 | 3.3% | 80% | 830 nM |  | CC#CCn1c(N2CCC[C@@H](N)C2)nc2c1c(=O)n(CCCN1CCC(c3ncc(-c4ccccc4)o3)CC1)c(=O)n2C |  |  |  | 
17 | 7.3% |  |  | 38% | CC#CCn1c(N2CCC[C@@H](N)C2)nc2c1c(=O)n(CCCN1CCN(c3nnc(-c4ccccc4)[nH]3)CC1)c(=O)n2C |  |  |  | 
18 | 15.4% | 42% |  |  | CC#CCn1c(N2CCC[C@@H](N)C2)nc2c1c(=O)n(CCCN1CCN(c3cc(C)nn3-c3ccccc3)CC1)c(=O)n2C |  |  |  | 
19 |  | 79% | 2260 nM |  | CC#CCn1c(N2CCC[C@@H](N)C2)nc2c1c(=O)n(CCCN1CCN(c3ncc(OC)cn3)CC1)c(=O)n2C |  |  |  | 

Source: ChEMBL document CHEMBL4680154, “The optimization of xanthine derivatives leading to HBK001 hydrochloride as a potent dual ligand targeting DPP-IV and GPR119” (Eur J Med Chem, 2020)
